# Results gathered from unrelated publications.
# Protocols differ between the studies behind these lines.
# PIK3CG: Phosphatidylinositol 4,5-bisphosphate 3-kinase catalytic subunit gamma isoform (PIK3CG, Homo sapiens, UniProt P48736)
# ADRA2B: Alpha-2B adrenergic receptor (ADRA2B, Homo sapiens, UniProt P18089)
Compound,target,observed,mode,method,pH,endpoint,result
CC(C)c1cccc(C(C)C)c1N=C1C(=O)Nc2ccccc21,PIK3CG,enzyme activity,inhibitor,ADP detection,,IC50,12.6 nM
CCN1/C(=C/C(C)=O)Sc2ccc(F)cc21,ADRA2B,ligand displacement,,radioligand,,Ki,987 nM
CCc1ccc(N=C2C(=O)N(Cc3ccccc3)c3ccccc32)cc1,PIK3CG,enzyme activity,inhibitor,ADP detection,,IC50,2.09 nM
Cc1cc(Oc2ncccc2CN2CCN(c3ccccc3O)CC2)ccc1-c1c(C)c(=O)[nH]c(=O)n1C,ADRA2B,ligand displacement,,radioligand,,Ki,97.5 nM
Nc1ncnc2c1ncn2C1CCCC1,"Inositol-tetrakisphosphate 1-kinase (Homo sapiens, UniProt Q13572)",binding,,ITC,pH 7.2,Kd,52 nM
Cc1cc(Oc2ncccc2CN2CCN(c3ccccc3Br)CC2)ccc1-c1c(C)c(=O)[nH]c(=O)n1C,ADRA2B,ligand displacement,,radioligand,,Ki,49.6 nM
COc1ccc(-c2cc(=O)c3cccc(Nc4ncc5cc(C(=O)N(C)C)n(C6CCCC6)c5n4)c3o2)cc1,PIK3CG,enzyme activity,inhibitor,radiometric,,IC50,> 10000 nM
CC(C)C[C@H](NC(=O)[C@H](CC(C)C)NC(=O)[C@H](Cc1c[nH]c2ccccc12)NC(=O)[C@H](CCC(N)=O)NC(=O)[C@@H](NC(=O)[C@H](Cc1ccccc1)NC(=O)[C@H](CC(=O)O)NC(=O)[C@H](CCC(N)=O)NC(=O)[C@H](C)NC(=O)[C@H](C)NC(=O)[C@H](CCCNC(=N)N)NC(=O)[C@H](CCC(=O)O)NC(=O)[C@H](CC(=O)O)NC(=O)[C@H](CC(C)C)NC(=O)[C@H](Cc1ccc(O)cc1)NC(=O)[C@H](CCCCN)NC(=O)[C@H](CO)NC(=O)[C@H](Cc1ccc(O)cc1)NC(=O)[C@H](CC(=O)O)NC(=O)[C@H](CO)NC(=O)[C@@H](NC(=O)[C@H](Cc1ccccc1)NC(=O)[C@@H](NC(=O)CNC(=O)[C@H](CCC(N)=O)NC(=O)C(C)(C)NC(=O)[C@@H](N)Cc1c[nH]cn1)[C@@H](C)O)[C@@H](C)O)C(C)C)C(=O)N[C@@H](CC(=O)O)C(=O)NCC(=O)NCC(=O)N1CCC[C@H]1C(=O)N[C@@H](CO)C(=O)N[C@@H](CC(C)C)C(=O)N[C@@H](CCCNC(=N)N)C(=O)N[C@@H](Cc1c[nH]cn1)C(=O)N[C@@H](Cc1ccc(O)cc1)C(=O)N[C@@H](CC(C)C)C(=O)N[C@@H](CC(N)=O)C(=O)N[C@@H](CC(C)C)C(=O)N[C@H](C(=O)N[C@H](C(=O)N[C@@H](CCCNC(=N)N)C(=O)N[C@@H](CCC(N)=O)C(=O)N[C@@H](CCCNC(=N)N)C(=O)N[C@@H](Cc1ccc(O)cc1)C(N)=O)[C@@H](C)O)C(C)C,"Neuropeptide Y receptor type 2 (NPY2R, Homo sapiens, UniProt P49146)",reporter gene,agonist,luciferase,,EC50,0.4 nM
COc1cc(-c2noc(C3CNc4cnn(C)c4C3)n2)cc(Cl)c1OC (stereo not shown),"FBXW7 (Homo sapiens, UniProt Q969H0)",binding,,SPR,,Kd,> 87000 nM
CC(C)c1cccc(C(C)C)c1N=C1C(=O)N(Cc2ccc(Br)cc2)c2ccccc21,PIK3CG,enzyme activity,inhibitor,ADP detection,,IC50,4.06 nM
Cc1cc(Oc2ncccc2CN2CCN(c3ccccn3)CC2)ccc1-c1c(C)c(=O)[nH]c(=O)n1C,ADRA2B,ligand displacement,,radioligand,,Ki,267 nM
COc1cc(N=C2C(=O)N(Cc3ccccc3)c3ccccc32)cc(OC)c1,PIK3CG,enzyme activity,inhibitor,ADP detection,,IC50,1.94 nM
Cc1cc(Oc2ncccc2CN2CCN(c3ccccc3C)CC2)ccc1-c1c(C)c(=O)[nH]c(=O)n1C,ADRA2B,ligand displacement,,radioligand,,Ki,28.4 nM
